Results on twelve molecules are retold here after ChEMBL document CHEMBL1150397, “Towards the first inhibitors of trihydroxynaphthalene reductase from Curvularia lunata: synthesis of artificial substrate, homology modelling and initial screening” (Bioorg Med Chem, 2008).

A word on the IC50: it is the concentration at which inhibition is half-maximal. The inhibition is the drop in the measured response relative to a control, in per cent.

The source made the active and inactive calls. The rule behind the calls is not given here.

Biological target in one assay: not listed separately
As to the kind of experiment: (§1) Inhibition of recombinant Curvularia lunata trihydroxynaphthalene reductase.
Settings: not given
In outline:
(§2)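 GST-fusion 3HNR from C. lunata expressed in E. coli BL21-AI, bound on glutathione-Sepharose, thrombin-cleaved, purity checked by SDS-PAGE. Initial rates of DDBO oxidation with NADP+ reduction followed at 340 nm (NADPH absorbance), 25 °C. Conditions: 0.2 µM enzyme, 100 µM DDBO, 500 µM coenzyme, 100 mM phosphate pH 7.0, 1% final DMF. Compounds screened at 100 µM; IC50 determined over 5–200 µM where screening inhibition exceeded 35%.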
For `COc1ccc2cc(CCC(C)=O)ccc2c1` [NABUMETONE], the IC50 was 111 µM.

Take `O=C(O)Cc1ccccc1Nc1c(Cl)cccc1Cl` [DICLOFENAC SODIUM]: the IC50 amounted to 108 µM.

With `O=C1CC(=O)c2ccccc21`, the IC50 amounted to 66 µM.

As to `CCc1cccc2c3c([nH]c12)C(CC)(CC(=O)O)OCC3` (configuration not stated) [ETODOLAC], the IC50 is 17 µM.

For the molecule `CCOC(=O)c1cc(=O)c2cc(C)ccc2o1`, the IC50 stood at 120 µM.

Turning to `CCOC(=O)c1cc(=O)c2cc(C)cc([N+](=O)[O-])c2o1`, the IC50 was determined as 167 µM.

The next assay relates to Curvularia lunata. Described as §1.
Settings: not given
In outline:
as §2
Turning to `CC(C)Cc1ccc(C(C)C(=O)O)cc1` (configuration not stated), the result was inactive.

On to `CC(=O)Nc1ccc(O)cc1`, for which the result was inactive.

On to `CCOc1ccc(NC(C)=O)cc1`, for which the result was inactive.

For `CC(C(=O)O)c1cccc(C(=O)c2ccccc2)c1` (configuration not stated), the result was inactive.

Still in this assay, the particulars now being: concentration not given here.
For the molecule `COc1ccc2cc([C@H](C)C(=O)O)ccc2c1`, the inhibition is 9%.

On to `Cc1ccc(-c2cc(C(F)(F)F)nn2-c2ccc(S(N)(=O)=O)cc2)cc1`, for which the inhibition was determined as 17%.
